In brackets after ≈: the same amount, converted by molar mass.

The test system of one experiment is Staphylococcus aureus. The experiment can be described thus: Antibacterial activity against Staphylococcus aureus ATCC 25923 by broth microdilution method. It counts as functional.
Conditions: not given
In general, IC50 refers to the concentration that inhibits the measured activity by half. High values mean weaker potency in that assay, low ones greater potency in that assay. One may read the MIC as the lowest concentration found to suppress growth. Read a high MIC as weaker potency. As for `Nc1ccccc1-n1sc2ccccc2c1=O`, the IC50 is more than 50 µg/mL and the minimum inhibitory concentration (MIC) was more than 50 µg/mL.

As to `O=c1c2ccccc2sn1CCn1sc2ccccc2c1=O`, the IC50 amounted to 4.1 µg/mL (≈ 12.5 µM) and the MIC came out at 16.7 µg/mL (≈ 50.8 µM).

Take `CC[C@H](C)[C@@H](C(=O)OC)n1sc2ccccc2c1=O`: half-maximal inhibition (IC50) was put at 2 µg/mL (≈ 7.16 µM) and the lowest concentration to inhibit growth (MIC) was 4.2 µg/mL (≈ 15 µM).

Regarding `CC(Cn1sc2ccccc2c1=O)n1sc2ccccc2c1=O` (stereo not drawn), the IC50 was 6.1 µg/mL (≈ 17.8 µM) and it took 12.4 µg/mL (≈ 36.2 µM) to inhibit growth (MIC).

For a further experiment, the system named is Staphylococcus aureus. The experiment can be described thus: Antibacterial activity against methicillin-resistant Staphylococcus aureus ATCC 700699 by broth microdilution method. It counts as functional. Particulars: Mu50. On the technique in general: Dilution methods test growth across graded concentrations, often in twofold steps.
`Nc1ccccc1-n1sc2ccccc2c1=O`: the half-inhibitory concentration (IC50) was more than 50 µg/mL and the MIC is more than 50 µg/mL.

`O=c1c2ccccc2sn1CCn1sc2ccccc2c1=O` had an IC50 of 0.4 µg/mL (≈ 1.22 µM) and an MIC of 0.9 µg/mL (≈ 2.74 µM).

`CC[C@H](C)[C@@H](C(=O)OC)n1sc2ccccc2c1=O` came in with an IC50 of 0.43 µg/mL (≈ 1.54 µM) and an MIC of 0.89 µg/mL (≈ 3.19 µM).

`CC(Cn1sc2ccccc2c1=O)n1sc2ccccc2c1=O` (stereo not drawn) registered a half-inhibitory concentration (IC50) of 1.5 µg/mL (≈ 4.38 µM) and a minimal inhibitory concentration (MIC) of 2.6 µg/mL (≈ 7.59 µM).

In the next experiment the test system is Staphylococcus aureus. Nature of the experiment: Antibacterial activity against Staphylococcus aureus ATCC 29213 by broth microdilution method.
Conditions: not given
Format: functional.
`Nc1ccccc1-n1sc2ccccc2c1=O`: the IC50 is more than 50 µg/mL and the MIC was more than 50 µg/mL.

On to `O=c1c2ccccc2sn1CCn1sc2ccccc2c1=O`, for which the IC50 amounted to 0.3 µg/mL (≈ 0.913 µM) and the MIC was found to be 0.4 µg/mL (≈ 1.22 µM).

In turn, `CC[C@H](C)[C@@H](C(=O)OC)n1sc2ccccc2c1=O` came in with an IC50 of 2.1 µg/mL (≈ 7.52 µM) and a minimal inhibitory concentration (MIC) of 4.3 µg/mL (≈ 15.4 µM).

On to `CC(Cn1sc2ccccc2c1=O)n1sc2ccccc2c1=O` (stereo not drawn), for which the midpoint of inhibition, the IC50, lay at 2 µg/mL (≈ 5.84 µM) and the MIC was 4.1 µg/mL (≈ 12 µM).

A further experiment concerns Escherichia coli. The experiment can be described thus: Antibacterial activity against Escherichia coli ATCC 9637 by broth microdilution method. Format: functional. Particulars: W. In a few lines:
(§1)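 Bacteria were tested by the NCCLS method in Mueller Hinton broth, with gentamicin and norfloxacin as reference drugs.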
`Nc1ccccc1-n1sc2ccccc2c1=O` registered a half-inhibitory concentration (IC50) of more than 50 µg/mL and an MIC of more than 50 µg/mL.

For `O=c1c2ccccc2sn1CCn1sc2ccccc2c1=O`, the IC50 was more than 50 µg/mL and the MIC is more than 50 µg/mL.

With `CC[C@H](C)[C@@H](C(=O)OC)n1sc2ccccc2c1=O`, the IC50 is more than 50 µg/mL and the MIC was more than 50 µg/mL.

Turning to `CC(Cn1sc2ccccc2c1=O)n1sc2ccccc2c1=O` (stereo not drawn), the IC50 was more than 50 µg/mL and the MIC was more than 50 µg/mL.

For a further experiment, the system named is Pseudomonas aeruginosa. Nature of the experiment: Antibacterial activity against Pseudomonas aeruginosa ATCC BAA-427 by broth microdilution method. It counts as functional.
Conditions: not given
In a few lines: as §1
`Nc1ccccc1-n1sc2ccccc2c1=O`: the IC50 was more than 50 µg/mL and the MIC was more than 50 µg/mL.

In turn, `O=c1c2ccccc2sn1CCn1sc2ccccc2c1=O` displayed a half-maximal inhibitory concentration (IC50) of more than 50 µg/mL and an MIC of more than 50 µg/mL.

Turning to `CC[C@H](C)[C@@H](C(=O)OC)n1sc2ccccc2c1=O`, the IC50 is more than 50 µg/mL and the MIC is more than 50 µg/mL.

`CC(Cn1sc2ccccc2c1=O)n1sc2ccccc2c1=O` (stereo not drawn) yielded an IC50 of more than 50 µg/mL and an MIC of more than 50 µg/mL.

The test system of a further experiment is Klebsiella pneumoniae. The experiment can be described thus: Antibacterial activity against Klebsiella pneumoniae ATCC 27736 by broth microdilution method. It counts as functional.
Conditions: not given
In a few lines:
as §1
`Nc1ccccc1-n1sc2ccccc2c1=O` registered an IC50 of more than 50 µg/mL and an MIC of more than 50 µg/mL.

In turn, `O=c1c2ccccc2sn1CCn1sc2ccccc2c1=O` displayed an IC50 of more than 50 µg/mL and an MIC of more than 50 µg/mL.

In turn, `CC[C@H](C)[C@@H](C(=O)OC)n1sc2ccccc2c1=O` had an IC50 of more than 50 µg/mL and an MIC of more than 50 µg/mL.

In turn, `CC(Cn1sc2ccccc2c1=O)n1sc2ccccc2c1=O` (stereo not drawn) gave an IC50 of more than 50 µg/mL and an MIC of more than 50 µg/mL.

The next experiment deals with Candida albicans. Nature of the experiment: Anti-fungal activity against Candida albicans after 48 hrs by broth microdilution method. It counts as functional.
Conditions: not given
Regarding `Nc1ccccc1-n1sc2ccccc2c1=O`, it took 2.6 µg/mL (≈ 10.7 µM) to reach half-maximal inhibition (IC50) and the MIC turned out to be 4.3 µg/mL (≈ 17.7 µM).

`O=c1c2ccccc2sn1CCn1sc2ccccc2c1=O` yielded an IC50 of 1.51 µg/mL (≈ 4.6 µM) and an MIC of 1.54 µg/mL (≈ 4.69 µM).

For `CC[C@H](C)[C@@H](C(=O)OC)n1sc2ccccc2c1=O`, 1.6 µg/mL (≈ 5.73 µM) corresponded to half-maximal inhibition (IC50) and the MIC was 2.5 µg/mL (≈ 8.95 µM).

Compound `CC(Cn1sc2ccccc2c1=O)n1sc2ccccc2c1=O` (stereo not drawn) yielded an IC50 of 2.2 µg/mL (≈ 6.42 µM) and an MIC of 3.1 µg/mL (≈ 9.05 µM).

The subject of a further experiment is Cryptococcus neoformans. The experiment can be described thus: Anti-fungal activity against Cryptococcus neoformans after 48 hrs by broth microdilution method. Format: functional.
Conditions: not given
Compound `Nc1ccccc1-n1sc2ccccc2c1=O` displayed an IC50 of 1.9 µg/mL (≈ 7.84 µM) and an MIC of 2.3 µg/mL (≈ 9.49 µM).

With `O=c1c2ccccc2sn1CCn1sc2ccccc2c1=O`, the IC50 was found to be 1.4 µg/mL (≈ 4.26 µM) and the MIC amounted to 2.2 µg/mL (≈ 6.7 µM).

Take `CC[C@H](C)[C@@H](C(=O)OC)n1sc2ccccc2c1=O`: the 50% inhibitory concentration (IC50) turned out to be 7.3 µg/mL (≈ 26.1 µM) and the MIC was 8.3 µg/mL (≈ 29.7 µM).

`CC(Cn1sc2ccccc2c1=O)n1sc2ccccc2c1=O` (stereo not drawn) yielded a 50% inhibitory concentration (IC50) of 1.61 µg/mL (≈ 4.7 µM) and an MIC of 1.67 µg/mL (≈ 4.88 µM).

A further experiment deals with Sporothrix schenckii. Nature of the experiment: Anti-fungal activity against Sporothrix schenckii after 48 hrs by broth microdilution method. Format: functional.
Conditions: not given
Turning to `Nc1ccccc1-n1sc2ccccc2c1=O`, the IC50 came out at 5.7 µg/mL (≈ 23.5 µM) and the MIC stood at 11.7 µg/mL (≈ 48.3 µM).

In turn, `O=c1c2ccccc2sn1CCn1sc2ccccc2c1=O` displayed an IC50 of 2.3 µg/mL (≈ 7 µM) and an MIC of 3.5 µg/mL (≈ 10.7 µM).

`CC[C@H](C)[C@@H](C(=O)OC)n1sc2ccccc2c1=O` displayed an IC50 of 4.7 µg/mL (≈ 16.8 µM) and an MIC of 18.2 µg/mL (≈ 65.1 µM).

The compound `CC(Cn1sc2ccccc2c1=O)n1sc2ccccc2c1=O` (stereo not drawn) gave an IC50 of 3.7 µg/mL (≈ 10.8 µM) and an MIC of 6.6 µg/mL (≈ 19.3 µM).

Another experiment concerns Trichophyton mentagrophytes. The experiment can be described thus: Anti-fungal activity against Trichophyton mentagrophytes after 48 hrs by broth microdilution method.
Conditions: not given
It counts as functional.
Consider `Nc1ccccc1-n1sc2ccccc2c1=O`, for which the MIC was 3.3 µg/mL (≈ 13.6 µM).

`O=c1c2ccccc2sn1CCn1sc2ccccc2c1=O` yielded an MIC of 2.9 µg/mL (≈ 8.83 µM).

As to `CC[C@H](C)[C@@H](C(=O)OC)n1sc2ccccc2c1=O`, the IC50 is more than 50 µg/mL and the MIC was more than 50 µg/mL.

Regarding `CC(Cn1sc2ccccc2c1=O)n1sc2ccccc2c1=O` (stereo not drawn), the MIC is 4.3 µg/mL (≈ 12.6 µM).

The subject of the next experiment is Aspergillus fumigatus. The experiment can be described thus: Anti-fungal activity against Aspergillus fumigatus after 48 hrs by broth microdilution method. Format: functional.
Conditions: not given
With `Nc1ccccc1-n1sc2ccccc2c1=O`, the MIC came to 12.5 µg/mL (≈ 51.6 µM).

In turn, `O=c1c2ccccc2sn1CCn1sc2ccccc2c1=O` gave an MIC of 12.5 µg/mL (≈ 38.1 µM).

The compound `CC[C@H](C)[C@@H](C(=O)OC)n1sc2ccccc2c1=O` registered an MIC of 12.5 µg/mL (≈ 44.7 µM).

With `CC(Cn1sc2ccccc2c1=O)n1sc2ccccc2c1=O` (stereo not drawn), the MIC was found to be 12.5 µg/mL (≈ 36.5 µM).

The subject of a further experiment is Candida parapsilosis. Nature of the experiment: Anti-fungal activity against Candida parapsilosis ATCC 22019 after 48 hrs by broth microdilution method. Format: functional. Particulars: Lodderomyces parapsilosis, ATCC 22019, 48 h.
Compound `Nc1ccccc1-n1sc2ccccc2c1=O` showed an IC50 of more than 50 µg/mL and an MIC of more than 50 µg/mL.

In the case of `O=c1c2ccccc2sn1CCn1sc2ccccc2c1=O`, the IC50 was more than 50 µg/mL and the MIC is more than 50 µg/mL.

Turning to `CC[C@H](C)[C@@H](C(=O)OC)n1sc2ccccc2c1=O`, 3.1 µg/mL (≈ 11.1 µM) corresponded to half-maximal inhibition (IC50) and the MIC stood at 4.5 µg/mL (≈ 16.1 µM).

`CC(Cn1sc2ccccc2c1=O)n1sc2ccccc2c1=O` (stereo not drawn) had an IC50 of more than 50 µg/mL and an MIC of more than 50 µg/mL.

A further experiment concerns Plasmodium falciparum. The experiment can be described thus: Antimalarial activity against chloroquine-sensitive Plasmodium falciparum 3D7 after 72 hrs by SYBR Green-1 staining based fluorescence assay. Format: functional. Particulars: 3D7, 72 h.
Compound `Nc1ccccc1-n1sc2ccccc2c1=O` had an IC50 of more than 2000 nM.

For `O=c1c2ccccc2sn1CCn1sc2ccccc2c1=O`, the IC50 is more than 2000 nM.

`CC[C@H](C)[C@@H](C(=O)OC)n1sc2ccccc2c1=O` yielded an IC50 of more than 2000 nM.

`CC(Cn1sc2ccccc2c1=O)n1sc2ccccc2c1=O` (stereo not drawn) displayed an IC50 of more than 2000 nM.

For the origin of these results see ChEMBL document CHEMBL3994637, “Broad spectrum anti-infective properties of benzisothiazolones and the parallels in their anti-bacterial and anti-fungal effects” (Bioorg Med Chem Lett, 2017).
